Laboratory results reported in ChEMBL document CHEMBL1152431, “p-Guanidinoethyl calixarene and parent phenol derivatives exhibiting antibacterial activities. Synthesis and biological evaluation” (Bioorg Med Chem, 2009).
Active and inactive are the calls of the source. The rule behind the calls is not given here.

Assays:
[1] = Selectivity index, ratio of IC50 for human MRC5 cells after 24 hrs to MIC for Enterococcus faecalis ATCC 29212; format: functional
Method in brief: (§1)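 SI computed as the MRC-5 IC50 after 24 h of drug exposure divided by the broth microdilution MIC for the named reference strain.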

[2] = Selectivity index, ratio of IC50 for human MRC5 cells after 24 hrs to MIC for Pseudomonas aeruginosa ATCC 27853; format: functional; method in brief: as §1
Staphylococcus aureus [3] = assay: Antibacterial activity against Staphylococcus aureus ATCC 25923 after 18 to 24 hrs by broth microdilution method; format: functional
Method in brief: (§2)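 CLSI broth microdilution in Mueller-Hinton broth, with a final inoculum of 1 × 10^5 CFU/mL in U-bottom microplates. Isolate purity was checked at each test by colony morphology and Gram stain. Drug dilutions were added and plates incubated 18–24 h at 35 °C. Growth was read as absorbance at 540 nm to give the MIC.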

Pseudomonas aeruginosa [4] = assay: Antibacterial activity against Pseudomonas aeruginosa ATCC 27853 after 18 to 24 hrs by broth microdilution method; format: functional; method in brief: as §2
[5] = Selectivity index, ratio of IC50 for human MRC5 cells after 24 hrs to MIC for Staphylococcus aureus ATCC 25923; format: functional; method in brief: as §1
[6] = Selectivity index, ratio of IC50 for human MRC5 cells after 24 hrs to MIC for Escherichia coli ATCC 25922; format: functional; method in brief: as §1
MRC5 [7] = assay: Cytotoxicity against human MRC5 cells after 168 hrs; format: cell-based; conditions: MRC5, 168 h
Method in brief: (§3)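 MRC-5 human embryonic lung fibroblasts were grown in MEM with 10% heat-inactivated FBS and no antibiotics at 37 °C, 5% CO2, and seeded at 10^4 cells/well. After 48 h, drugs were applied at 256 to 1 µg/mL for 24, 48 or 168 h. Viability was read by MTT, or by LDH release for some compounds, as percent of untreated control. IC50 was given as a range; 8 wells per dose, 3 independent experiments.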

Staphylococcus aureus [8] = assay: Antibacterial activity against Staphylococcus aureus ATCC 29213 after 18 to 24 hrs by broth microdilution method; format: functional; method in brief: as §2
MRC5 [9] = assay: Cytotoxicity against human MRC5 cells after 48 hrs; format: cell-based; conditions: MRC5, 48 h; method in brief: as §3
Escherichia coli [10] = assay: Antibacterial activity against Escherichia coli ATCC 25922 after 18 to 24 hrs by broth microdilution method; format: functional; method in brief: as §2
MRC5 [11] = assay: Cytotoxicity against human MRC5 cells after 24 hrs; format: cell-based; conditions: MRC5, 24 h; method in brief: as §3
Enterococcus faecalis [12] = assay: Antibacterial activity against Enterococcus faecalis ATCC 29212 after 18 to 24 hrs by broth microdilution method; format: functional; method in brief: as §2
[13] = Selectivity index, ratio of IC50 for human MRC5 cells after 24 hrs to MIC for Staphylococcus aureus ATCC 29213; format: functional; method in brief: as §1
Enterococcus faecalis [14] = assay: Antibacterial activity against Enterococcus faecalis ATCC 29212 upto 256 ug/mL after 18 to 24 hrs by broth microdilution method; format: functional, organism-based; method in brief: as §2
Staphylococcus aureus [15] = assay: Antibacterial activity against Staphylococcus aureus ATCC 25923 upto 256 ug/mL after 18 to 24 hrs by broth microdilution method; format: functional, organism-based; method in brief: as §2
Staphylococcus aureus [16] = assay: Antibacterial activity against Staphylococcus aureus ATCC 29213 upto 256 ug/mL after 18 to 24 hrs by broth microdilution method; format: functional, organism-based; method in brief: as §2
Escherichia coli [17] = assay: Antibacterial activity against Escherichia coli ATCC 25922 upto 256 ug/mL after 18 to 24 hrs by broth microdilution method; format: functional, organism-based; method in brief: as §2
Pseudomonas aeruginosa [18] = assay: Antibacterial activity against Pseudomonas aeruginosa ATCC 27853 upto 256 ug/mL after 18 to 24 hrs by broth microdilution method; format: functional, organism-based; method in brief: as §2

SMILES | Selectivity Index [1] | Selectivity Index [2] | MIC (Staphylococcus aureus [3]) [µg/mL] | MIC (Pseudomonas aeruginosa [4]) [µg/mL] | Selectivity Index [5] | Selectivity Index [6] | IC50 (MRC5 [7]) [µg/mL] | MIC (Staphylococcus aureus [8]) [µg/mL] | IC50 (MRC5 [9]) [µg/mL] | MIC (Escherichia coli [10]) [µg/mL] | IC50 (MRC5 [11]) [µg/mL] | MIC (Enterococcus faecalis [12]) [µg/mL] | Selectivity Index [13] | Activity (Enterococcus faecalis [14]) | Activity (Staphylococcus aureus [15]) | Activity (Staphylococcus aureus [16]) | Activity (Escherichia coli [17]) | Activity (Pseudomonas aeruginosa [18])
N=C(N)NCCc1cc2c(O)c(c1)Cc1cc(CCNC(=N)N)cc(c1O)Cc1cc(CCNC(=N)N)cc(c1O)Cc1cc(CCNC(=N)N)cc(c1O)C2.O=C(O)C(F)(F)F | >8 | >8 | 8 | 32 | >32 | >64 | 128 | 8 | > 256 | 4 | > 256 | 32 | >32 |  |  |  |  | 
Cc1ccc(-c2ccc(COc3c4cc(CCNC(=N)N)cc3Cc3cc(CCNC(=N)N)cc(c3O)Cc3cc(CCNC(=N)N)cc(c3OCc3ccc(-c5ccc(C)cn5)nc3)Cc3cc(CCNC(=N)N)cc(c3O)C4)cn2)nc1.O=C(O)C(F)(F)F | >16 | >4 | 8 | 32 | >16 | >4 |  | 8 | > 128 | 32 | > 128 | 8 | >16 |  |  |  |  | 
Cc1cccc(-c2cccc(COc3c4cc(CCNC(=N)N)cc3Cc3cc(CCNC(=N)N)cc(c3O)Cc3cc(CCNC(=N)N)cc(c3OCc3cccc(-c5cccc(C)n5)n3)Cc3cc(CCNC(=N)N)cc(c3O)C4)n2)n1.O=C(O)C(F)(F)F | 1 | 1 | 16 | 16 | 1 | 1 | 16 | 16 | 16 | 16 | 16 | 16 | 1 |  |  |  |  | 
Cc1cccc(-c2cccc(COc3ccc(CCNC(=N)N)cc3)n2)n1.O=C(O)C(F)(F)F | 0.5 | 0.25 | 16 | 128 | 2 | 0.25 | 2 | 8 | 16 | 128 | 32 | 64 | 4 |  |  |  |  | 
N=C(N)NCCCCCCCCCCNC(=N)N.O=C(O)C(F)(F)F [SYNTHALIN A] | 0.5 | 1 | 64 | 128 | 2 | 2 | < 1 | 16 | 8 | 64 | 128 | 256 | 8 |  |  |  |  | 
Cc1csc(-c2nc(COc3c4cc(CCNC(=N)N)cc3Cc3cc(CCNC(=N)N)cc(c3O)Cc3cc(CCNC(=N)N)cc(c3OCc3csc(-c5nc(C)cs5)n3)Cc3cc(CCNC(=N)N)cc(c3O)C4)cs2)n1.O=C(O)C(F)(F)F | 2 | 1 | 8 | 16 | 2 | 1 | 16 | 16 | 16 | 16 | 16 | 8 | 1 |  |  |  |  | 
N=C(N)NCCc1ccc(O)cc1.O=C(O)C(F)(F)F |  |  | 512 | > 512 | >0.5 | >0.5 | 32 | 512 | > 256 | 512 | > 256 | > 512 | >0.5 |  |  |  |  | 
Cc1ccc(-c2ccc(COc3ccc(CCNC(=N)N)cc3)cn2)nc1.O=C(O)C(F)(F)F | >2 | >1 | 8 | 128 | >16 | >16 |  | 4 | > 128 | 8 | > 128 | 64 | >32 |  |  |  |  | 
O=C([O-])C(F)(F)F.[Na+] |  |  |  |  |  |  |  |  |  |  |  |  |  | inactive | inactive | inactive | inactive | inactive
Cc1csc(-c2nc(COc3ccc(CCNC(=N)N)cc3)cs2)n1.O=C(O)C(F)(F)F | 1 | 0.5 | 16 | 128 | 4 | 1 | 8 | 8 | 32 | 64 | 64 | 64 | 8 |  |  |  |  | 
N=C(N)c1ccc(OCCCCCCOc2ccc(C(=N)N)cc2)cc1.O=C(O)C(F)(F)F | 16 | 1 | 4 | 32 | 8 | 4 | 4 | < 1 | 16 | 8 | 32 | 2 | 32 |  |  |  |  | 
